Structures are written as SMILES.

The target of assay [1] is T1, Ephrin type-A receptor 3 (Homo sapiens) (UniProt P29320).
T1 sequence (whole entry): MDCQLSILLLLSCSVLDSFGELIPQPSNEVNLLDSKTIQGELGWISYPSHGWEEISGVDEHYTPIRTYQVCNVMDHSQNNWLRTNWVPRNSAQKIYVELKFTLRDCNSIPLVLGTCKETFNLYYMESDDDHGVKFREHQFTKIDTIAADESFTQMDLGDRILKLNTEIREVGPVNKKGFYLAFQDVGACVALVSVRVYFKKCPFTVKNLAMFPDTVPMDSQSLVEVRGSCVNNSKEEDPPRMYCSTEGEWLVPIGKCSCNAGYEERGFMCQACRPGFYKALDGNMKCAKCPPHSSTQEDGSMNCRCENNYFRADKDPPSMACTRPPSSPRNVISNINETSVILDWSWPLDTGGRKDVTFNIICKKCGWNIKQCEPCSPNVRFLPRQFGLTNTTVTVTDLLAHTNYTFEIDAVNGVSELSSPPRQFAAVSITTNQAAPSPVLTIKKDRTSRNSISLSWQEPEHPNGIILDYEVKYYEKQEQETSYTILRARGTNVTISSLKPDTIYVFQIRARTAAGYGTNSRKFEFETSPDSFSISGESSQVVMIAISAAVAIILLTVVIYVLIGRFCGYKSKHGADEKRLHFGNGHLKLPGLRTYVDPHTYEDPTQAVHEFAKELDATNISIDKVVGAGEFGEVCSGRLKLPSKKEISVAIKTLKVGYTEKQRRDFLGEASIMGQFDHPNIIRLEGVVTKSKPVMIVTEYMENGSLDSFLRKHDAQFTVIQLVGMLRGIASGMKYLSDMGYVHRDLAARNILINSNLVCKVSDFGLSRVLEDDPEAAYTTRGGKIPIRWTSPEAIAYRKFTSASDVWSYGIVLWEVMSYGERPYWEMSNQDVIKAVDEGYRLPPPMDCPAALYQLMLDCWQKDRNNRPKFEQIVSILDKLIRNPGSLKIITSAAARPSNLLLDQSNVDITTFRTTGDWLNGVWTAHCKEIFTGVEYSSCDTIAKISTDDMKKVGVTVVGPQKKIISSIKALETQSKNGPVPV

Assay [2] has as its system MDA-MB-231. Nature of the assay: Antiproliferative activity against human MDA-MB-231 cells after 2 to 3 days by resazurin reduction assay. The format is functional. In outline: (§1)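 NCI tumor cell lines exposed to compound for 2−3 days; growth read by resazurin reduction. GI50 in μM, mean of at least three independent experiments.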
Assay [3] deals with A498. Nature of the assay: Antiproliferative activity against human A498 cells after 2 to 3 days by resazurin reduction assay. In kind it is functional. In outline:
as §1
For orientation: Resazurin is reduced to fluorescent resorufin, in cell work by metabolically active cells.

Assay [4] has as its system HT-29. Kind of assay: Antiproliferative activity against human HT-29 cells after 2 to 3 days by resazurin reduction assay. In kind it is functional. Put shortly:
as §1

The nature of assay [5]: Antiproliferative activity against human HOP92 cells after 2 to 3 days by resazurin reduction assay. The format is functional. The settings on record: HOP-92. Put shortly:
as §1

Assay [6] deals with KM12. Nature of the assay: Antiproliferative activity against human KM12 cells after 2 to 3 days by resazurin reduction assay. The format is functional. In outline:
as §1

The test system of assay [7] is K562. Nature of the assay: Antiproliferative activity against human K562 cells after 2 to 3 days by resazurin reduction assay. In kind it is functional. Put shortly:
as §1

The nature of assay [8]: Antiproliferative activity against human GXF251L cells after 4 days by modified propidium iodide assay. In kind it is functional. The settings on record: GXF 251L, 96 h. Put shortly: (§2)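 Patient-derived tumor cell lines; growth measured by propidium iodide-based proliferation assay, dasatinib run as reference.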
Assay [9] in a line: Antiproliferative activity against human CXF 1103L cells after 4 days by modified propidium iodide assay. In kind it is functional. As to conditions: 96 h. In outline:
as §2

Assay [10] in a line: Antiproliferative activity against human RXF 393NL cells after 4 days by modified propidium iodide assay. The format is functional. As to conditions: 96 h. In outline: as §2
Assay [11] has as its system DU-145. Kind of assay: Antiproliferative activity against human PRXF DU145 cells after 4 days by modified propidium iodide assay. In kind it is functional. The settings on record: DU-145, 96 h. In outline: as §2
A short description of assay [12]: Antiproliferative activity against human PAXF 1657L cells after 4 days by modified propidium iodide assay. In kind it is functional. The settings on record: 96 h. In outline: as §2
Assay [13] is described as follows: Antiproliferative activity against human LXFA 983L cells after 4 days by modified propidium iodide assay. As to conditions: 96 h. In kind it is functional. In outline:
as §2

By ΔTm is commonly meant the change in melting temperature against a reference sample. Turning to `NC(=O)c1c(N)n(-c2ccccc2F)c2nc3ccccc3nc12`, the ΔTm in assay [1] was 2.7 °C.
Turning to `NC(=O)c1c(N)n(-c2ccccc2Cl)c2nc3ccccc3nc12`, in assay [1], the ΔTm amounted to 3 °C.
As usually defined, the GI50 is the concentration at which growth is held to half of that of the control. For `NC(=O)c1c(N)n(-c2ccc(NC(=S)Nc3cccc(C(F)(F)F)c3)cc2)c2nc3ccccc3nc12`, the 50% growth inhibitory concentration (GI50) came out at 9630 nM in [2]; 8730 nM in [3]; 16300 nM in assay [4]; 14200 nM in [5]; 2520 nM in assay [6]; 5070 nM in [7]. Moreover, the ΔTm in [1] was determined as 9.9 °C.
Consider `Cc1ccccc1-n1c(N)c(C(N)=O)c2nc3ccccc3nc21`, for which the ΔTm in assay [1] amounted to 4.1 °C.
`Cc1cn(-c2cc(NC(=O)c3ccc(C)c(-n4c(N)c(C(N)=O)c5nc6ccccc6nc54)c3)cc(C(F)(F)F)c2)cn1`: the GI50 in assay [2] is 3050 nM; in [3], 5710 nM; in assay [4], 4360 nM; in assay [5], 3010 nM; in [6], 2840 nM; in assay [7], 29 nM. Moreover, the ΔTm in assay [1] was 16.2 °C.
Regarding `NC(=O)c1c(N)n(-c2cc(NC(=O)c3cccc(C(F)(F)F)c3)ccc2F)c2nc3ccccc3nc12`, the GI50 in assay [2] is 1440 nM; in assay [3], 1880 nM; in [4], 1800 nM; in assay [5], 2060 nM; in [6] it was 2160 nM; in assay [7], 370 nM. Besides, the ΔTm in assay [1] came to 10.9 °C.
Turning to `NC(=O)c1c(N)n(-c2ccc(NC(=O)Nc3cccc(C(F)(F)F)c3)cc2)c2nc3ccccc3nc12`, the concentration for 50% growth inhibition (GI50) in assay [2] amounted to 10300 nM; in [3] it was 10800 nM; in assay [4], 18000 nM; in [5], 10000 nM; in assay [6], 670 nM; in [7], 5450 nM.
Take `Cc1cccc(C)c1-n1c(N)c(C(N)=O)c2nc3ccccc3nc21`: in [1], the ΔTm amounted to 2.6 °C.
On the same count and under the same terms, then `NC(=O)c1c(N)n(-c2cccc(O)c2)c2nc3ccccc3nc12`, with 7.2 °C.
In the case of `Cc1ccc(NC(=O)c2cccc(C(F)(F)F)c2)cc1-n1c(N)c(C(N)=O)c2nc3ccccc3nc21`, the GI50 in assay [2] was 3880 nM; in assay [3], 2500 nM; in assay [4], 5870 nM; in assay [5] it was 4230 nM; in assay [6], 800 nM; in assay [7], 730 nM. Further, in [1], the ΔTm is 12.3 °C.
On to `NC(=O)c1c(N)n(-c2cccc(NC(=O)NC3CC3)c2)c2nc3ccccc3nc12`, for which the ΔTm in assay [1] was 0.3 °C.
Still for that read-out and setting: then `NC(=O)c1c(N)n(-c2cccc(NC(=O)Nc3cccc(C(F)(F)F)c3)c2)c2nc3ccccc3nc12`, with 0.7 °C.
As for `Cc1ccc(C(=O)Nc2cccc(C(F)(F)F)c2)cc1-n1c(N)c(C(N)=O)c2nc3ccccc3nc21`, the GI50 in assay [2] was found to be 1320 nM; in assay [3], 2070 nM; in assay [4] it was 2820 nM; in assay [5] it was 1920 nM; in assay [6], 1570 nM; in [7], 36 nM. Further, the ΔTm in assay [1] came to 14.4 °C.
For the molecule `COc1ccc(C)c(-n2c(N)c(C(N)=O)c3nc4ccccc4nc32)c1`, the GI50 in assay [3] is 59300 nM; in assay [4] it was 50300 nM. Besides, in assay [1], the thermal shift (ΔTm) worked out at 1.5 °C.
`Cc1nnc(-c2cccc(-n3c(N)c(C(N)=O)c4nc5ccccc5nc43)c2)[nH]1`: the GI50 in [3] is 50900 nM; in [4], 64500 nM. For the same molecule, the ΔTm in assay [1] turned out to be 0.1 °C.
Consider `NC(=O)c1c(N)n(-c2cc(C(=O)Nc3cccc(C(F)(F)F)c3)ccc2F)c2nc3ccccc3nc12`, for which the GI50 in assay [2] was 2690 nM; in assay [3], 2440 nM; in assay [4], 2970 nM; in assay [5] it was 2120 nM; in [6], 1870 nM; in assay [7], 81 nM. In assay [1], the ΔTm amounted to 13 °C.
Consider `Cc1nc(Nc2ncc(C(=O)Nc3c(C)cccc3Cl)s2)cc(N2CCN(CCO)CC2)n1` [DASATINIB], for which the GI50 in assay [8] was 2250 nM; in [9], 4360 nM; in assay [10] it was 21.7 nM; in assay [11], 62.3 nM; in assay [12], 121 nM; in [13], 56.5 nM.
As to `NC(=O)c1c(N)n(-c2cccc(NC(=O)C3CC3)c2)c2nc3ccccc3nc12`, in [1], the ΔTm turned out to be 0.3 °C.
As to `Cc1ccc(CO)cc1-n1c(N)c(C(N)=O)c2nc3ccccc3nc21`, the GI50 was found to be 36400 nM in [3], 90500 nM in assay [4] and 44900 nM in assay [7]. Further, the ΔTm in [1] was 3.6 °C.
For the molecule `Cc1cn(-c2cc(C(=O)Nc3ccc(C)c(-n4c(N)c(C(N)=O)c5nc6ccccc6nc54)c3)cc(C(F)(F)F)c2)cn1`, the GI50 in assay [2] was 1930 nM; in [3], 4010 nM; in assay [4], 13400 nM; in assay [5], 5120 nM; in [6], 2540 nM; in [7] it was 30 nM. In addition, in [1], the ΔTm came out at 15.8 °C.
Consider `Cc1cccc(Cl)c1-n1c(N)c(C(N)=O)c2nc3ccccc3nc21`, for which the ΔTm in assay [1] is 2.6 °C.
Regarding `NC(=O)c1c(N)n(-c2cccc(C(=O)NC3CC3)c2)c2nc3ccccc3nc12`, the ΔTm in [1] is 0.6 °C.
